Reference: ChEMBL document CHEMBL1132453, “Heteroarotinoids inhibit head and neck cancer cell lines in vitro and in vivo through both RAR and RXR retinoic acid receptors” (J Med Chem, 1999)

How the values were obtained:
[1] = system: SCC-38 (Homo sapiens); experiment: Inhibition of SCC-38 cell proliferation; parameters: concentration or dose not given beside the values
[2] = system: SCC-2 (Homo sapiens); experiment: Inhibition of SCC-2 cell proliferation; parameters: concentration or dose not given beside the values
[3] = target: T1, Retinoic acid receptor gamma (Homo sapiens, UniProt P13631); experiment: Transcriptional activation in CV-1 cells expressing human Retinoic acid receptor RAR gamma; assay type: cell-based
T1 sequence (P13631 whole entry): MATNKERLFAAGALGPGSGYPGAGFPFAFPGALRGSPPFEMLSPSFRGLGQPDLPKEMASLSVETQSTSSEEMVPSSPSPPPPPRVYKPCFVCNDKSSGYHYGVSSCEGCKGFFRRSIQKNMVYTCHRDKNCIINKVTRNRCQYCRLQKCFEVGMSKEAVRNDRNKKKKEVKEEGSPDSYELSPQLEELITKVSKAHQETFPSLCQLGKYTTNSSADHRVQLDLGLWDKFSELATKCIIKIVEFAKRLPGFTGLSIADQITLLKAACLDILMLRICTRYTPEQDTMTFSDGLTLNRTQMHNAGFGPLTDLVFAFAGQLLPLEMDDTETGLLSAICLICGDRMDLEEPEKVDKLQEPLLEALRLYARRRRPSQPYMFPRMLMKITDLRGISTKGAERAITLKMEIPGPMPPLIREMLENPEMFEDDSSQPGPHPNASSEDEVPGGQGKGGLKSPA
Summary of the method: (§1)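 CV-1 cells were plated at 7.5 × 10^4/well and transfected 24 h later (FuGENE6). Each well got a receptor vector (human RARα/β/γ in pECE or mouse RXRα/β/γ in pSG5), a βRARE-tk-CAT reporter and a β-actin-βGal control. After 16-18 h, ligand was added in 10-fold steps from 10^-10 to 10^-5 M (0.01% DMSO) for 24 h. CAT was measured by ELISA and normalised to βGal. Triplicates, repeated at least twice.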

[4] = target: T2, Retinoic acid receptor alpha (Homo sapiens, UniProt P10276); experiment: Transcriptional activation in CV-1 cells expressing human Retinoic acid receptor RAR alpha; assay type: cell-based
T2 sequence (P10276 whole entry): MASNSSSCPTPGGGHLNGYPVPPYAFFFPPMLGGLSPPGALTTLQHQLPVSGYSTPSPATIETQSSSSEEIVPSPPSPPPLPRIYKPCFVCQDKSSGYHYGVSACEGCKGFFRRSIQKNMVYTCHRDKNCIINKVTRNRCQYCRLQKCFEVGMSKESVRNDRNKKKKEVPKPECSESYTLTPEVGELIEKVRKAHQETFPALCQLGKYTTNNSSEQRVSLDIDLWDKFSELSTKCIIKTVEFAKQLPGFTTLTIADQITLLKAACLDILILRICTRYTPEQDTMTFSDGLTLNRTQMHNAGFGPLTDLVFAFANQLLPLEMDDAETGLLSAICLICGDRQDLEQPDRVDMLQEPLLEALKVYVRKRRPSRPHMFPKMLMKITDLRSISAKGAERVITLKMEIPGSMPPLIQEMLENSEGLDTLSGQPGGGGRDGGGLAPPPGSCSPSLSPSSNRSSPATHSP
Summary of the method: as §1

[5] = target: T3, Retinoic acid receptor RXR-alpha (Mus musculus, UniProt P28700); experiment: Transcriptional activation of CV-1 cells expressing murine Retinoid X receptor RXR alpha; assay type: cell-based
T3 sequence (P28700 whole entry): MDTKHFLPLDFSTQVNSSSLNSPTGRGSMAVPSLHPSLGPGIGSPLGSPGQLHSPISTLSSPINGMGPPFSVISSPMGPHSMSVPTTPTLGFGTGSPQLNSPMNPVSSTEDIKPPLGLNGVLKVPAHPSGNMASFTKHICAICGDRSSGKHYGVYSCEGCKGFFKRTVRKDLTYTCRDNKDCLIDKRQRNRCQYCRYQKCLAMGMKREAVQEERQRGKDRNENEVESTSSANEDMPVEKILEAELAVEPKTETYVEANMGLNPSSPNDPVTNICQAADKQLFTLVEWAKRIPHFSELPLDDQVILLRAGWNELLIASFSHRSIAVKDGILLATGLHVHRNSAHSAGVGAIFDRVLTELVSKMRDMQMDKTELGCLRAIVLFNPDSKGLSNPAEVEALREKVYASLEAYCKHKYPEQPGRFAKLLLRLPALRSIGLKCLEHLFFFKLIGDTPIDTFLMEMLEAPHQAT
Summary of the method: as §1

[6] = target: T4, Retinoic acid receptor RXR-beta (Mus musculus, UniProt P28704); experiment: Transcriptional activation of CV-1 cells expressing murine Retinoid X receptor RXR beta; assay type: cell-based
T4 sequence (P28704 whole entry): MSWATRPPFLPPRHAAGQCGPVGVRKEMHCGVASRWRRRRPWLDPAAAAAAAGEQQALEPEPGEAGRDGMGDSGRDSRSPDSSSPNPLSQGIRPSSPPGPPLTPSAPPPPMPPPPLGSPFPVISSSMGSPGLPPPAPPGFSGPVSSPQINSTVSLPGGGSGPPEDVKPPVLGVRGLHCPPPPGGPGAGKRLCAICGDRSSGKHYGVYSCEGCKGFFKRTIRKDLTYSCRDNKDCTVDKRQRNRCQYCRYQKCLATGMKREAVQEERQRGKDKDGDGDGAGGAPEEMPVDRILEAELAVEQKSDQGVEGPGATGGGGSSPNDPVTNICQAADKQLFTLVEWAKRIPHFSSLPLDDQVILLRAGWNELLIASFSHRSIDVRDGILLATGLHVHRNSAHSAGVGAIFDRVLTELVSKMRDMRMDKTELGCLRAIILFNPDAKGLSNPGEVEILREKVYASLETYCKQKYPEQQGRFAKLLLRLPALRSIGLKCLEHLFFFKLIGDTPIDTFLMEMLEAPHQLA
Summary of the method: as §1

[7] = target: T5, Retinoic acid receptor beta (Homo sapiens, UniProt P10826); experiment: Transcriptional activation in CV-1 cells expressing human Retinoic acid receptor RAR beta; assay type: cell-based
T5 sequence (P10826 whole entry): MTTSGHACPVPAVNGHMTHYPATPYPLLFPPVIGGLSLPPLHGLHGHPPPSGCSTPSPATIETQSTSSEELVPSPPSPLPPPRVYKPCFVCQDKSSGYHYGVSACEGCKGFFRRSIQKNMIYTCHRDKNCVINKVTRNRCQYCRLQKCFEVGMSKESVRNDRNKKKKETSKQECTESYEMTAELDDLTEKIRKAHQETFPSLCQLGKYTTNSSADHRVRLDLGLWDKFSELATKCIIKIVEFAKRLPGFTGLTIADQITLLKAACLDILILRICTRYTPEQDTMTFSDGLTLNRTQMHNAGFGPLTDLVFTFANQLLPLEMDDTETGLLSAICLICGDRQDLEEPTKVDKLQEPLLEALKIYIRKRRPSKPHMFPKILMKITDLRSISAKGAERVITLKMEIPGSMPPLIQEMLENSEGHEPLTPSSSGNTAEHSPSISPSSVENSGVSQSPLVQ
Summary of the method: as §1

[8] = target: T6, Retinoic acid receptor RXR-gamma (Mus musculus, UniProt P28705); experiment: Transcriptional activation of CV-1 cells expressing murine Retinoid X receptor RXR gamma; assay type: cell-based
T6 sequence (P28705 whole entry): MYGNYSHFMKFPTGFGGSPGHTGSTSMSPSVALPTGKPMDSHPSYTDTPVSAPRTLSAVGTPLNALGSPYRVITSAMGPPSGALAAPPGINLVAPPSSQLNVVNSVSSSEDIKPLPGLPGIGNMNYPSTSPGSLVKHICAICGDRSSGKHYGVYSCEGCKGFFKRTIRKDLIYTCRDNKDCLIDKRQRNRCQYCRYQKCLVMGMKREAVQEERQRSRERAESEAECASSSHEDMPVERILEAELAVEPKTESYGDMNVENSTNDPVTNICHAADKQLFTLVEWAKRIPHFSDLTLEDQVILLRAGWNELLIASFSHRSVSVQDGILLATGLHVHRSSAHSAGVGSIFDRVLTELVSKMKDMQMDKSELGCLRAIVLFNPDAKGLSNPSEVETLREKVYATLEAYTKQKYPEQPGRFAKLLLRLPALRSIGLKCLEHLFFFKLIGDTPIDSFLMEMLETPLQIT
Summary of the method: as §1

[9] = system: SCC-38 (Homo sapiens); experiment: Inhibition of SCC-38 cell proliferation
[10] = system: SCC-2 (Homo sapiens); experiment: Inhibition of SCC-2 cell proliferation

SMILES | Inhibition [1] [%] | Inhibition [2] [%] | also measured
CCOC(=O)c1ccc(OC(=O)c2ccc3c(c2)C(C)(C)CCN3C(C)C)cc1 | 15 | 5 | 
C/C(=C\c1ccc(C(=O)O)cc1)c1ccc2c(c1)C(C)(C)CO2 | 1 | 1 | 
CCCCCCCCC1CCc2cc(/C(C)=C/c3ccc(C(=O)OCC)cc3)ccc2S1 (centres undefined) | 17 | 10 | 
CCOC(=O)c1ccc(OC(=O)c2ccc3c(c2)C(C)(C)CCO3)cc1 | 13 | -6 | 
COC(=O)c1ccc(C(=O)Oc2c(C)cc3c(c2C)C(C)(C)C=C(C)O3)cc1 | -8 | 15 | 
COC(=O)c1ccc(N(OC)C(=O)c2ccc3c(c2)C(C)(C)CCO3)cc1 | 17 | 3 | 
COC(=O)c1ccc(C(=O)Oc2c(C)cc3c(c2C)C(C)(C)CC(C)(C)O3)cc1 | 9 | -1 | 
CCOC(=O)c1ccc(OC(=O)c2cc3c(cc2OC)C(C)(C)COC3(C)C)cc1 | 6 | 52 | 
CCOC(=O)c1ccc(OC(=O)c2cc3c(cc2OC)C(C)(C)CCC3(C)C)cc1 | 12 | 15 | 
COC(=O)c1ccc(C(=O)Nc2ccc3c(c2)C(C)(C)CC(C)(C)S3)cc1 |  |  | EC50 [3]: 152 nM; EC50 [4]: 225 nM; EC50 [5]: 84 nM; EC50 [6]: 1000 nM; EC50 [7]: 1000 nM; EC50 [8]: 302 nM; Inhibition [9]: 37%; Inhibition [10]: 64%
CCOC(=O)/C=C(C)/C=C/C=C(\C)c1ccc2c(c1)OCCO2 | -2 | -33 | 
CCOC(=O)c1ccc(OC(=O)c2cc3c(cc2C)N(C)CCC3(C)C)cc1 | 7 | 9 | 
CC1(C)CCOc2ccc(C(=O)Oc3ccc(/C=N/N=C(/N)S)cc3)cc21 | 18 | 19 | EC50 [3]: > 10000 nM; EC50 [4]: > 10000 nM; EC50 [5]: 294 nM; EC50 [6]: 84 nM; EC50 [7]: > 10000 nM; EC50 [8]: 1900 nM
CC(/C=C/C=C(\C)c1ccc2c(c1)C(C)(C)CCS2)=C\C(=O)O | 1 | 2 | 
CCOC(=O)c1ccc(OC(=O)c2ccc3c(c2)C(C)(C)CCN3C)cc1 | 13 | 12 | 
CC1=C(/C=C/C(C)=C\C=C\C(C)=C\C(=O)O)C(C)(C)CCC1 [ALITRETINOIN] | 10 | 13 | 
